The IC50 is the midpoint of a concentration-inhibition curve. A word on the EC50: it is the concentration giving half of the maximal effect.

The target in assay [1] is Histone deacetylase 1 (Homo sapiens) (UniProt Q13547). Kind of assay: Inhibition of HDAC1 in human HeLa-S3 cell lysates assessed as remaining activity at […] preincubated for 15 mins followed by HDAC-Glo substrate addition measured after 30 to 40 mins by […] relative to control.
Assay [2] deals with T1, Protein deacetylase HDAC6 (Homo sapiens) (UniProt Q9UBN7).
T1 sequence (whole entry): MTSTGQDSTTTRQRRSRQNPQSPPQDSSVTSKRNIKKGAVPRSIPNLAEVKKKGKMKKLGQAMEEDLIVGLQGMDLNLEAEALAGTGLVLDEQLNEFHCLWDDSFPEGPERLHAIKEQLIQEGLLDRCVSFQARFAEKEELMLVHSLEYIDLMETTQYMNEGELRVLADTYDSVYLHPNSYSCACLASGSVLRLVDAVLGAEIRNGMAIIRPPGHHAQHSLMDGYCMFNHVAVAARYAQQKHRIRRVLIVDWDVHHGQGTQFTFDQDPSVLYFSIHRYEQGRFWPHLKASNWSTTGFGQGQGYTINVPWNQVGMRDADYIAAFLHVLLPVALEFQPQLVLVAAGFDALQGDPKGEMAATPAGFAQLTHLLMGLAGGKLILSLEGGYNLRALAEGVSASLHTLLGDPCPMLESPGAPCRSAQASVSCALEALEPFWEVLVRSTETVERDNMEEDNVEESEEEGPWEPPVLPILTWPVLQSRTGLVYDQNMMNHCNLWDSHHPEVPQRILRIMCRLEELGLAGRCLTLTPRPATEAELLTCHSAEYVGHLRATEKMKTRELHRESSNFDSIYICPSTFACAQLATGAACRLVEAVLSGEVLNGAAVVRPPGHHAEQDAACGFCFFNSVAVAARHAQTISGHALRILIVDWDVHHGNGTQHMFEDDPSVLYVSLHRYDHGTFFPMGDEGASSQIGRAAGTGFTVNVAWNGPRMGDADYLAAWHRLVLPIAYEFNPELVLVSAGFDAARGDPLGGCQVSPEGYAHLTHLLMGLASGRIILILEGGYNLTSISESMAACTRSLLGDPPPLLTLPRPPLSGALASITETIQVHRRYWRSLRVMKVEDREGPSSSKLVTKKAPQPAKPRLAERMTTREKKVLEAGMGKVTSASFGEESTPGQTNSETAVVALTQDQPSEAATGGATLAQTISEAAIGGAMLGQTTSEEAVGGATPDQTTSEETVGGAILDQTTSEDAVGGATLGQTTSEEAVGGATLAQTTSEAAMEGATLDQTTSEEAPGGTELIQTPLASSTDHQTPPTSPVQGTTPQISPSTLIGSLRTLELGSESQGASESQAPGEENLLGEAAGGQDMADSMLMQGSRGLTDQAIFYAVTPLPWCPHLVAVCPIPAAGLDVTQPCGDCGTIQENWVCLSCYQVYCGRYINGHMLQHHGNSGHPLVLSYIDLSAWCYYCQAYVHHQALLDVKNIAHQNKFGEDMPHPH
The experiment in a line: Inhibition of HDAC6 in human HeLa-S3 cell lysates assessed as remaining activity at […] preincubated for 15 mins followed by HDAC-Glo substrate addition measured after 30 to 40 mins by […] relative to control.

Assay [3] addresses Histone deacetylase. Kind of assay: Inhibition of HDAC in human HeLa-S3 cell lysates preincubated for 15 mins followed by HDAC-Glo substrate addition measured after 35 mins by fluorimetric method. In kind it is protein assay.
Assay [4] has as its target T2, Histone deacetylase (Homo sapiens) (UniProt Q13547+O15379+Q9UBN7+Q92769+Q9UQL6+Q8WUI4+Q9BY41+Q96DB2+P56524+Q9UKV0+Q969S8). Kind of assay: Inhibition of HDAC in human HeLa-S3 cell lysates assessed as residual activity at 5 x 10^-6 M preincubated for 15 mins followed by HDAC-Glo substrate addition measured after 35 mins by fluorimetric method relative to control. In kind it is protein assay. The method in brief: (§1)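 Lysate (1 μg total protein) in HDAC-Glo buffer was preincubated with inhibitor in DMSO for 15 min at room temperature. HDAC-Glo substrate/developer reagent was added and luminescence read after 35 min. Concentrations are final. Signal corrected for a no-lysate blank; % of DMSO control.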

Assay [5] concerns the target Histone deacetylase 3 (Homo sapiens) (UniProt O15379). The experiment in a line: Inhibition of HDAC3 in human HeLa-S3 cell lysates assessed as remaining activity at […] preincubated for 15 mins followed by HDAC-Glo substrate addition measured after 30 to 40 mins by […] relative to control.
The target of assay [6] is T2, Histone deacetylase (Homo sapiens). The experiment in a line: Inhibition of HDAC in human HeLa-S3 cell lysates assessed as residual activity at 1 x 10^-5 M preincubated for 15 mins followed by HDAC-Glo substrate addition measured after 35 mins by […] relative to control. In kind it is protein assay. In a few lines:
as §1

The target is the same in assay [7]. Kind of assay: Inhibition of HDAC in human HeLa-S3 cell lysates assessed as residual activity at 1.25 x 10^-6 M preincubated for 15 mins followed by HDAC-Glo substrate addition measured after 35 mins by […] relative to control. In kind it is protein assay. The method in brief: as §1
The target in assay [8] is Histone deacetylase 2 (Homo sapiens) (UniProt Q92769). Kind of assay: Inhibition of HDAC2 in human HeLa-S3 cell lysates assessed as remaining activity at […] preincubated for 15 mins followed by HDAC-Glo substrate addition measured after 30 to 40 mins by […] relative to control.
Chain of Histone deacetylase 2 (Homo sapiens) (Q92769 whole entry): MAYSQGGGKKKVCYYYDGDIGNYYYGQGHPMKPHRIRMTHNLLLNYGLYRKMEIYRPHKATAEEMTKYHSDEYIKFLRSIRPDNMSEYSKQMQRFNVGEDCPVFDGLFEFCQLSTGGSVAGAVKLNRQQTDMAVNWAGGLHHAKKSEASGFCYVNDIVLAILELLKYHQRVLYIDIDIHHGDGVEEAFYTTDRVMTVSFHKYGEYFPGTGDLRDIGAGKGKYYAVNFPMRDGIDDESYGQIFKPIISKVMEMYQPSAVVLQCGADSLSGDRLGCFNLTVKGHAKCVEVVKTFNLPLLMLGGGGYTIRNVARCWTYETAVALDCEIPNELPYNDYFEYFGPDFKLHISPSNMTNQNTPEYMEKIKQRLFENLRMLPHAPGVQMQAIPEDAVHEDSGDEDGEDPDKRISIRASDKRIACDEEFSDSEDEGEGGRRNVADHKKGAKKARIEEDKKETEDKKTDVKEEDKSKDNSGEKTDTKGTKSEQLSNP
Assay [9] concerns the target T2, Histone deacetylase (Homo sapiens). Kind of assay: Inhibition of HDAC in human HeLa-S3 cell lysates assessed as residual activity at 2.5 x 10^-6 M preincubated for 15 mins followed by HDAC-Glo substrate addition measured after 35 mins by […] relative to control. In kind it is protein assay. The method in brief:
as §1

The target is the same in assay [10]. The experiment in a line: Inhibition of HDAC in human HeLa-S3 cell lysates assessed as residual activity at 6.25 x 10^-6 M preincubated for 15 mins followed by HDAC-Glo substrate addition measured after 35 mins by […] relative to control. In kind it is protein assay.
The test system of assay [11] is U-937. The experiment in a line: Cytotoxicity against human U937 cells assessed as cell viability at 8 x 10^-6 M after 44 hrs by MTT assay relative to control. In kind it is functional. The conditions noted are these: U-937, 44 h, read-out: Activity. Background: Formazan colour is commonly taken as a measure of viable cells.
Assay [12] has as its system U-937. Kind of assay: Cytotoxicity against human U937 cells assessed as cell viability at 2 x 10^-6 M after 44 hrs by MTT assay relative to control. The following applies: U-937, 44 h, read-out: Activity. In kind it is functional.
Assay [13] has as its system Jurkat. The experiment in a line: Cytotoxicity against human Jurkat cells assessed as cell viability at 10 uM after 44 hrs by MTT assay relative to control. The conditions noted are these: read-out: Activity. In kind it is functional.
The subject of assay [14] is Jurkat. Kind of assay: Cytotoxicity against human Jurkat cells assessed as cell viability at 1 uM after 44 hrs by MTT assay relative to control. In kind it is functional. The conditions noted are these: read-out: Activity.
In assay [15] the test system is U-937. Kind of assay: Cytotoxicity against human U937 cells assessed as cell viability at 4 x 10^-6 M after 44 hrs by MTT assay relative to control. The following applies: U-937, 44 h, read-out: Activity. In kind it is functional.
Assay [16] has as its system U-937. Kind of assay: Cytotoxicity against human U937 cells assessed as cell viability at 1.6 x 10^-5 M after 44 hrs by MTT assay relative to control. In kind it is functional. The conditions noted are these: U-937, 44 h, read-out: Activity.
Assay [17] relates to U-937. Kind of assay: Cytotoxicity against human U937 cells assessed as decrease in cell viability after 44 hrs by MTT assay. In kind it is functional, cell-based. The following applies: u-937.
Assay [18] concerns U-937. Kind of assay: Cytotoxicity against human U937 cells assessed as cell viability at 3.2 x 10^-5 M after 44 hrs by MTT assay relative to control. The following applies: U-937, 44 h, read-out: Activity. In kind it is functional.
Assay [19] has as its system U-937. The experiment in a line: Cytotoxicity against human U937 cells assessed as cell viability at 6.4 x 10^-5 M after 44 hrs by MTT assay relative to control. In kind it is functional. The following applies: U-937, 44 h, read-out: Activity.

Chain of Histone deacetylase 1 (Homo sapiens) (Q13547 whole entry): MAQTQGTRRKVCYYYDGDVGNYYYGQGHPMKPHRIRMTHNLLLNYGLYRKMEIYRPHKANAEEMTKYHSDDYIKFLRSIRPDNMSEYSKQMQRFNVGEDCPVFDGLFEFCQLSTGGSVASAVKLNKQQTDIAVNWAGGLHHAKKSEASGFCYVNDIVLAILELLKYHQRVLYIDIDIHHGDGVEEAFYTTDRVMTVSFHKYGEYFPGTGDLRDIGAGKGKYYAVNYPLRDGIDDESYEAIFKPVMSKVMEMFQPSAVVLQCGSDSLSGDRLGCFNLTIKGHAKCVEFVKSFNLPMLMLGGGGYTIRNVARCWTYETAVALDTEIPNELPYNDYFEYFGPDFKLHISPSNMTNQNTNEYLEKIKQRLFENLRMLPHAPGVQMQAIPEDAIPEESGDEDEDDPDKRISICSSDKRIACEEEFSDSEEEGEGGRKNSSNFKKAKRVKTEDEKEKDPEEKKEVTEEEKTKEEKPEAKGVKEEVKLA
Chain of Histone deacetylase 3 (Homo sapiens) (O15379 whole entry): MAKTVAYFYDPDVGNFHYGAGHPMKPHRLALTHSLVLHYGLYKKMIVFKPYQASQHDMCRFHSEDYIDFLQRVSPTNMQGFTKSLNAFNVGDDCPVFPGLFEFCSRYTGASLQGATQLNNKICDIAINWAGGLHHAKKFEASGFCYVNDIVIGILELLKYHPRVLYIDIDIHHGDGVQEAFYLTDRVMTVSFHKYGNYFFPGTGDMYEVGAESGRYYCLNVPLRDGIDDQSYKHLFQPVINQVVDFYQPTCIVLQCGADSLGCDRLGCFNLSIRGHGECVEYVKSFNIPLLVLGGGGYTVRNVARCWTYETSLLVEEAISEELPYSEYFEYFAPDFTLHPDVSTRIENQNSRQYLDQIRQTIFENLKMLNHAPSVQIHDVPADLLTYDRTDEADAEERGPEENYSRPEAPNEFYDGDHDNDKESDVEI

`CC(CCCC(=O)Nc1ccccc1)CCC(=O)NO` (centres undefined): the Activity in assay [1] worked out at 75%; in assay [2] it was 26%; in assay [4], 38%; in [5] it was 78%; in assay [6], 17%; in assay [7], 79%. The Activity in assay [8] was 90%; in assay [9], 60%; in [10], 91%. In addition, in [3], the 50% inhibitory concentration (IC50) was determined as 3.3 µM.
As for `CCCCC(CCCC(=O)Nc1ccccc1)CCC(=O)NO` (centres undefined), the viability at 8 µM in assay [11] came out at 87%. Moreover, in [12], the viability at 2 µM amounted to 100%. For the same molecule, in assay [13], the viability at 10 µM was found to be 62%. Further, in [14], the viability at 1 µM was determined as 98%. The viability at 4 µM in assay [15] came to 100%. For the same molecule, in [16], the viability at 16 µM was 80%. In assay [17], the EC50 worked out at 34 µM. Besides, in assay [18], the viability at 32 µM stood at 54%. For the same molecule, the viability at 64 µM in assay [19] amounted to 24%.

Source of the values: ChEMBL document CHEMBL4251567 (Eur J Med Chem, 2018).
